Calls of active or inactive are those of the source. The calls are words filed in the database; no cut-off is given here.
Key:
[1] = system: HeLa; test: Dark toxicity against human HeLa cells assessed as cell viability up to 10 uM incubated for 12 hrs under dark conditions by WST-8 assay; assay type: cell-based
Summary of the method: (§1)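 HeLa (ATCC) grown in EMEM + 10% FBS, 37 °C, 5% CO2, humidified; seeded per well in 96-well plates, 24 h, then medium replaced with fresh medium containing photosensitizer (0–10 μM). Irradiated with 670–710 nm light, 2 J/cm2 over 15 min, or kept dark; then 12 h at 37 °C in dark. WST-8 (CCK-8) added, 2 h; formazan read. DMSO vehicle control, medium+reagent blank; ≥3 repeats, mean.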

[2] = system: HeLa; test: Photosensitizing activity against human HeLa cells assessed as reduction in cell viability pre-incubated for 24 hrs followed by 15 mins exposure to 670 to 710 nm light at dose of 2.0 J/cm2 and measured 12 hrs after radiation by WST-8 assay; assay type: functional, cell-based; details: for IC50: light or radiation study; summary of the method: as §1
[3] = Singlet oxygen generation assessed as comparative absorbance decay of 1,3-diphenylisobenzofuran at 1 uM at 418 nm after photoirradiation at 2.0 J/cm2 for 15 mins by spectrometry
Summary of the method: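 Photosensitizer at 1 μM with DPBF (50 μM in DMSO), irradiated; visible spectra recorded and normalized DPBF absorbance at 418 nm compared against DPBF-only control, methylene blue as reference; mean of three experiments.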

[4] = system: HeLa; test: Photosensitizing activity against human HeLa cells assessed as cell viability at 0.05 uM pre-incubated for 24 hrs followed by 15 mins exposure to 670 to 710 nm light at dose of 2.0 J/cm2 and measured 12 hrs after radiation by WST-8 assay; assay type: functional; details: light or radiation study, read-out: Activity; summary of the method: as §1
[5] = system: HeLa; test: Photosensitizing activity against human HeLa cells assessed as cell viability at 0.1 uM pre-incubated for 24 hrs followed by 15 mins exposure to 670 to 710 nm light at dose of 2.0 J/cm2 and measured 12 hrs after radiation by WST-8 assay; assay type: functional; details: light or radiation study, read-out: Activity; summary of the method: as §1

Compound	Activity [1]	Activity [2]	IC50 [2] [nM]	Activity [3]	viability at 0.05 µM [4] [%]	viability at 0.1 µM [5] [%]
CCC1=C(C)c2cc3[nH]c(cc4nc(c(CC(=O)OC)c5[nH]c(cc1n2)c(C)c5C(=O)OC)[C@@H](CCC(=O)OC)[C@@H]4C)c(C)c3/C=C/c1ccc2ccccc2n1	Non-toxic	Dose-dependent effect	170	Active		
CCC1=C(C)c2cc3[nH]c(cc4nc(c5c6[nH]c(cc1n2)c(C)c6C(=O)C5)[C@@H](CCC(=O)OC)[C@@H]4C)c(C)c3/C=C/c1ccncc1	Non-toxic	Dose-dependent effect	581	Active		
CCC1=C(C)c2cc3[nH]c(cc4nc(c5c6[nH]c(cc1n2)c(C)c6C(=O)C5)[C@@H](CCC(=O)OC)[C@@H]4C)c(C)c3/C=C/c1ccc2ccccc2n1	Non-toxic	Dose-dependent effect	631	Active		
C=Cc1c(C)c2cc3nc(c4c5[nH]c(cc6nc(cc1[nH]2)C(C)=C6CC)c(C)c5C(=O)N(Cc1ccncc1)C4=O)[C@@H](CCC(=O)OC)[C@@H]3C	Non-toxic	Dose-dependent effect	189	Active		
CCC1=C(C)c2cc3[nH]c(cc4nc(c(CC(=O)OC)c5[nH]c(cc1n2)c(C)c5C(=O)OC)[C@@H](CCC(=O)OC)[C@@H]4C)c(C)c3/C=C/c1ccncc1	Non-toxic	Dose-dependent effect	141	Active		
CN(C)c1ccc2nc3ccc(=[N+](C)C)cc-3sc2c1				Active		
CCC1=C(C)c2cc3[nH]c(cc4nc(c5c6[nH]c(cc1n2)c(C)c6C(=O)N(OC)C5=O)[C@@H](CCC(=O)OC)[C@@H]4C)c(C)c3/C=C/c1ccc2ccccc2n1	Non-toxic	Dose-dependent effect	992	Active		
CCC1=C(C)c2cc3[nH]c(cc4nc(c5c6[nH]c(cc1n2)c(C)c6C(=O)N(OC)C5=O)[C@@H](CCC(=O)OC)[C@@H]4C)c(C)c3/C=C/c1ccncc1	Non-toxic	Dose-dependent effect	3120	Active		
C=Cc1c(C)c2cc3nc(c(CC(=O)OC)c4[nH]c(cc5nc(cc1[nH]2)C(C)=C5CC)c(C)c4C(=O)NCc1ccncc1)[C@@H](CCC(=O)OC)[C@@H]3C	Non-toxic	Dose-dependent effect	71		65.5	28.1
C=Cc1c(C)c2cc3nc(c4c5[nH]c(cc6nc(cc1[nH]2)C(C)=C6CC)c(/C=C/c1ccncc1)c5C(=O)C4)[C@@H](CCC(=O)OC)[C@@H]3C	Non-toxic	Dose-dependent effect	33	Active	22.2	1.4
